Results reported in ChEMBL document CHEMBL1125745, “Unsaturated and carbocyclic nucleoside analogues: synthesis, antitumor, and antiviral activity” (J Med Chem, 1991).

Assays:
[1] = Cytotoxicity was evaluated against CO9 solid tumor of mouse at 500 ug/disk.; type: functional
Method in brief: (§1)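 Disk zone assay: analogue dilutions on 6.5 mm paper disks were placed on dishes with a 0.8% agar bottom layer and a 0.44% soft-agar top layer of tumor cells (≤1 × 10^5/plate) in Fishers-CMRL-1066 with 12% horse serum. Plates were incubated 6-10 days and the inhibition zone was measured by microscope; 200 zone units = 6 mm.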

L1210 [2] = assay: Compound were evaluated for inhibition of macromolecular synthesis in murine leukemia L1210 cells at 1 hour against Protein; type: functional, Mus musculus; set-up: scale not given: the % may be the effect or the level left
L1210 [3] = assay: Compound were evaluated for inhibition of macromolecular synthesis in murine leukemia L1210 cells at 4 hour against Protein; type: functional, Mus musculus; set-up: scale not given: the % may be the effect or the level left
L1210 [4] = assay: Compound were evaluated for inhibition of macromolecular synthesis in murine leukemia L1210 cells at 4 hour against RNA.; type: functional, Mus musculus; set-up: scale not given: the % may be the effect or the level left
L1210 [5] = assay: Compounds were evaluated for inhibition of macromolecular synthesis in murine leukemia L1210 cells at 1 hour against DNA.; type: functional, Mus musculus; set-up: scale not given: the % may be the effect or the level left
L1210 [6] = assay: Compound were evaluated for inhibition of macromolecular synthesis in murine leukemia L1210 cells at 4 hour against DNA.; type: functional, Mus musculus; set-up: scale not given: the % may be the effect or the level left
L1210 [7] = assay: Compounds were evaluated for inhibition of macromolecular synthesis in murine leukemia L1210 cells at 1 hour against RNA.; type: functional, Mus musculus; set-up: scale not given: the % may be the effect or the level left
L1210 [8] = assay: Cytotoxicity was evaluated against L1210 leukemia cell line at 500 ug/disk.; type: functional, Mus musculus; method in brief: as §1
[9] = Cytotoxicity was evaluated against low malignancy line at 500 ug/disk.; type: functional; method in brief: as §1
L1210 [10] = assay: Inhibitory activity against murine leukemia L1210 cells; type: functional, cell-based; details: Mus musculus
Homo sapiens [11] = species on record: Homo sapiens; assay: Cytotoxicity was evaluated against PO1 human solid tumor at 500 ug/disk.; type: functional; method in brief: as §1
Mus musculus [12] = species on record: Mus musculus; assay: Concentration that reduces Friend murine leukemia virus titer by 50%; type: functional, organism-based
Method in brief: (§2)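 SC-1 cells (1 × 10^4/well) were pretreated with polybrene, infected 2 h at 37 °C with F-MuLV or R-MuLV in EMEM-5 with 8 µg/mL polybrene, washed, and refed with analogue for 72 h. They were then UV-irradiated and overlaid with XC cells (2 × 10^5) for 48 h, fixed and stained with crystal violet. Multinucleated cells were counted and EC50 was taken by linear regression versus untreated cultures.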

[13] = Inhibition of incorporation of labeled precursor into macromolecules of noninfected SC-1 cells with the compound at a concentration 300 uM determined against leucine.; type: functional
Method in brief: (§3)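 SC-1 cells seeded in 24-well trays at 1 × 10^4 cells/mL, incubated overnight at 37 °C, then exposed to analogue for 72 h at 37 °C. Labeled thymidine (2.5 µCi), [3H-5,6]uridine or [3H-4,5]leucine was added. After 4 h, cells were washed with cold PBS, lysed in 1% SDS/0.01 M EDTA/0.01 M Tris pH 7.7, and lysates were dried on GF/B filters. Result given as % of untreated incorporation.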

[14] = Inhibition of incorporation of labeled precursor into macromolecules of noninfected SC-1 cells with the compound at a concentration 300 uM determined against thymidine; type: functional; method in brief: as §3
[15] = Inhibition of incorporation of labeled precursor into macromolecules of noninfected SC-1 cells with the compound at a concentration 300 uM determined against uridine.; type: functional; method in brief: as §3
[16] = Inhibition of incorporation of labeled precursor into macromolecules of noninfected SC-1 cells with the compound at a concentration 100 uM determined against leucine.; type: functional
Method in brief: (§4)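 Noninfected SC-1 cells were incubated with analogue as in the cytotoxicity setup, and [3H]thymidine, [3H]uridine or [3H]leucine was added. After 4 h, wells were washed with ice-cold PBS and cells were lysed in 1% SDS, 0.01 M EDTA, 0.01 M Tris pH 7.7. Lysates were dried on glass-fiber filters, and label is expressed as percent of incorporation in untreated cells.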

[17] = Inhibition of incorporation of labeled precursor into macromolecules of noninfected SC-1 cells with the compound at a concentration 100 uM determined against thymidine; type: functional; method in brief: as §4
[18] = Inhibition of incorporation of labeled precursor into macromolecules of noninfected SC-1 cells with the compound at a concentration 100 uM determined against uridine.; type: functional; method in brief: as §4
Mus musculus [19] = species on record: Mus musculus; assay: Cytotoxicity was evaluated; type: functional
Method in brief: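 SC-1 cells (1 × 10^4 cells/mL) were seeded, incubated overnight at 37 °C, refed with EMEM-10 and given diluted analogue in triplicate for 72 h at 37 °C. Cells were trypsinized and counted in a Coulter counter. The mean of three wells gave percent of control count, and IC50 was calculated by linear regression.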

Mus musculus [20] = species on record: Mus musculus; assay: Concentration that reduces Rauscher murine leukemia virus titer by 50%; type: functional, organism-based; method in brief: as §2
Mus musculus [21] = species on record: Mus musculus; assay: Selectivity index which is the ratio of IC50 to EC50 of R-MuLV.; type: functional
[22] = Selectivity index is the ratio of IC50 to EC50 of F-MuLV.; type: functional
Homo sapiens [23] = species on record: Homo sapiens; assay: Cytotoxicity was evaluated against C116 human solid tumor at 1000 ug/disk.; type: functional; method in brief: as §1
MC-38 = assay: Cytotoxicity was evaluated against C38 solid tumor of mouse at 1000 ug/disk.; type: functional; method in brief: as §1
Nucleic Acid [24] = assay: (§5) Compound was evaluated for inhibition of macromolecular synthesis in murine leukemia L1210 cells at 1 hour against DNA.; type: functional, cell-based; set-up: scale not given: the % may be the effect or the level left; details: Mus musculus
Nucleic Acid [25] = assay: (§6) Compound was evaluated for inhibition of macromolecular synthesis in murine leukemia L1210 cells at 4 hour against DNA.; type: functional, cell-based; set-up: scale not given: the % may be the effect or the level left; details: Mus musculus
Nucleic Acid [26] = assay: Compound was evaluated for inhibition of macromolecular synthesis in murine leukemia L1210 cells at 8 hour against DNA.; type: functional, cell-based; set-up: scale not given: the % may be the effect or the level left; details: Mus musculus
[27] = (§7) Cytotoxicity was evaluated against low malignancy line at 1000 ug/disk.; type: functional; method in brief: as §1
L1210 [28] = assay: Cytotoxicity was evaluated against L1210 leukemia cell line at 1000 ug/disk.; type: functional, Mus musculus; method in brief: as §1
Mus musculus [29] = species on record: Mus musculus; assay: (§8) Compound was evaluated for inhibition of macromolecular synthesis in murine leukemia L1210 cells at 1 hour against Protein; type: functional; set-up: scale not given: the % may be the effect or the level left
Mus musculus [30] = species on record: Mus musculus; assay: (§9) Compound was evaluated for inhibition of macromolecular synthesis in murine leukemia L1210 cells at 4 hour against Protein; type: functional; set-up: scale not given: the % may be the effect or the level left
Mus musculus [31] = species on record: Mus musculus; assay: Compound was evaluated for inhibition of macromolecular synthesis in murine leukemia L1210 cells at 8 hour against Protein; type: functional; set-up: scale not given: the % may be the effect or the level left
Nucleic Acid [32] = assay: Compound was evaluated for inhibition of macromolecular synthesis in murine leukemia L1210 cells at 8 hour against RNA.; type: functional, cell-based; set-up: scale not given: the % may be the effect or the level left; details: Mus musculus
Nucleic Acid [33] = assay: (§10) Compound was evaluated for inhibition of macromolecular synthesis in murine leukemia L1210 cells at 1 hour against RNA.; type: functional, cell-based; set-up: scale not given: the % may be the effect or the level left; details: Mus musculus
Nucleic Acid [34] = assay: (§11) Compound was evaluated for inhibition of macromolecular synthesis in murine leukemia L1210 cells at 4 hour against RNA.; type: functional, cell-based; set-up: scale not given: the % may be the effect or the level left; details: Mus musculus
Homo sapiens [35] = species on record: Homo sapiens; assay: Cytotoxicity was evaluated against C116 human solid tumor at 250 ug/disk.; type: functional; method in brief: as §1
[36] = Cytotoxicity was evaluated against low malignancy line at 250 ug/disk.; type: functional; method in brief: as §1
L1210 [37] = assay: as §5; type: functional, Mus musculus; set-up: scale not given: the % may be the effect or the level left
L1210 [38] = assay: as §8; type: functional, Mus musculus; set-up: scale not given: the % may be the effect or the level left
L1210 [39] = assay: as §10; type: functional, Mus musculus; set-up: scale not given: the % may be the effect or the level left
L1210 [40] = assay: as §6; type: functional, Mus musculus; set-up: scale not given: the % may be the effect or the level left
L1210 [41] = assay: as §9; type: functional, Mus musculus; set-up: scale not given: the % may be the effect or the level left
L1210 [42] = assay: as §11; type: functional, Mus musculus; set-up: scale not given: the % may be the effect or the level left
L1210 [43] = assay: Cytotoxicity was evaluated against L1210 leukemia cell line at 250 ug/disk.; type: functional, Mus musculus; method in brief: as §1
Homo sapiens [44] = species on record: Homo sapiens; assay: Cytotoxicity was evaluated against PO1 human solid tumor at 250 ug/disk.; type: functional; method in brief: as §1
PO3 = assay: Cytotoxicity was evaluated against PO3 cell line at 250 ug/disk.; type: functional, Mus musculus; method in brief: as §1
Mus musculus [45] = species on record: Mus musculus; assay: as §7; type: functional; method in brief: as §1

`Nc1ccn(C/C=C\CCl)c(=O)n1` showed a Cytotoxicity [1] of 410, a Control (L1210 [2]) of 100% and a Control (L1210 [3]) of 100%. It also gave a Control (L1210 [4]) of 100%, a Control (L1210 [5]) of 80% and a Control (L1210 [6]) of 67%. The Control (L1210 [7]) was 100%, the Cytotoxicity (L1210 [8]) was 640 and the Cytotoxicity [9] was 450. For the same molecule, the IC50 (L1210 [10]) was 10 µM and the Cytotoxicity (Homo sapiens [11]) was 640.

With `Nc1ncnc2c1ncn2C1C(O)C(O)C(CO)C1O` (stereo unspecified) the EC50 (Mus musculus [12]) was 67.3 µM, the Precursor inhibition [13] was 53% and the Precursor inhibition [14] was 110%. The Precursor inhibition [15] was 29%, the Precursor inhibition [16] was 99% and the Precursor inhibition [17] was 115%. For the same molecule, the Precursor inhibition [18] was 56%, the IC50 (Mus musculus [19]) was 281 µM and the EC50 (Mus musculus [20]) was 25 µM. It also gave an SI (Mus musculus [21]) of 9.1 and an SI [22] of 3.4.

Molecule `Oc1nccc(NCC#CCCl)n1` has a Cytotoxicity (Homo sapiens [23]) of 660, a Cytotoxicity (MC-38) of 720 and a Control (Nucleic Acid [24]) of 60%. It also gave a Control (Nucleic Acid [25]) of 35%, a Control (Nucleic Acid [26]) of 5% and a Cytotoxicity [27] of 600. For the same molecule, the Cytotoxicity (L1210 [28]) was 530, the Control (Mus musculus [29]) was 85% and the Control (Mus musculus [30]) was 70%. It also gave a Control (Mus musculus [31]) of 55%, an IC50 (L1210 [10]) of 20 µM and a Control (Nucleic Acid [32]) of 18%. For the same molecule, the Control (Nucleic Acid [33]) was 75% and the Control (Nucleic Acid [34]) was 60%.

Molecule `Nc1ccn(C2C=CCO2)c(=O)n1` (stereo unspecified) has a Cytotoxicity (Homo sapiens [35]) of 450, a Cytotoxicity [36] of 400 and a Control (L1210 [37]) of 85%. The Control (L1210 [38]) was 100%, the Control (L1210 [39]) was 100% and the Control (L1210 [40]) was 55%. The Control (L1210 [41]) was 50%, the Control (L1210 [42]) was 85% and the Cytotoxicity (L1210 [43]) was 500. It also gave an IC50 (L1210 [10]) of 28 µM, a Cytotoxicity (Homo sapiens [44]) of 600 and a Cytotoxicity (PO3) of 500.

`Cc1cn(C2C=CCO2)c(=O)[nH]c1=O` (stereo unspecified) showed a Cytotoxicity (Homo sapiens [23]) of 260, a Cytotoxicity (MC-38) of 430 and a Cytotoxicity (Mus musculus [45]) of 500. For the same molecule, the Control (L1210 [40]) was 10%, the Control (L1210 [41]) was 90% and the Control (L1210 [42]) was 50%. The Cytotoxicity (L1210 [28]) was 410 and the IC50 (L1210 [10]) was 50 µM.
